Source: ChEMBL document CHEMBL3580617, “Discovery of Benzimidazole CYP11B2 Inhibitors with in Vivo Activity in Rhesus Monkeys” (ACS Med Chem Lett, 2015)
Calls of active or inactive are those of the source. No cut-off for these calls is given here.

Tests used:
[1] = molecular target: T1, Cytochrome P450 11B2, mitochondrial (Homo sapiens, UniProt P19099); assay: Inhibition of human CYP11B2 expressed in V79 cells incubated for 1 hr before 11-deoxycorticosterone substrate addition by HTRF-based assay; type: cell-based
T1 sequence (P19099 whole entry): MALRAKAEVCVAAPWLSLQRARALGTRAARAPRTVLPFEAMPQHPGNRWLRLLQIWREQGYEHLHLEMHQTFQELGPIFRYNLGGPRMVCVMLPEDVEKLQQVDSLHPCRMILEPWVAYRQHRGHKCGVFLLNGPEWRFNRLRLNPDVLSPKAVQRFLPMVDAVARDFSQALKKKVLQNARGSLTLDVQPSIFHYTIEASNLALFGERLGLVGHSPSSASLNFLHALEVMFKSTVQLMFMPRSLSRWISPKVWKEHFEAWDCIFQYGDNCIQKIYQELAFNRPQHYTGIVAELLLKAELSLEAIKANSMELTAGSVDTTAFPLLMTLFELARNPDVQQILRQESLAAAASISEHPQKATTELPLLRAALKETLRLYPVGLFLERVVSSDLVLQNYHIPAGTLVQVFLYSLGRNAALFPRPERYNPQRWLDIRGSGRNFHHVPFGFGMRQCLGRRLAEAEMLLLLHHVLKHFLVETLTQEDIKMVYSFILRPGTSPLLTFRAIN
Outline: (§1)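 Human CYP11B2 and CYP11B1 inhibition was tested in cell-based assays. Selectivity was taken as the hCYP11B1 IC50 divided by the hCYP11B2 IC50.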

[2] = molecular target: T2, Cytochrome P450 11B1, mitochondrial (Homo sapiens, UniProt P15538); assay: Inhibition of human CYP11B1 expressed in V79 cells incubated for 1 hr before 11-deoxycortisol substrate addition by HTRF-based assay; type: cell-based; outline: as §1
T2 sequence (P15538 whole entry): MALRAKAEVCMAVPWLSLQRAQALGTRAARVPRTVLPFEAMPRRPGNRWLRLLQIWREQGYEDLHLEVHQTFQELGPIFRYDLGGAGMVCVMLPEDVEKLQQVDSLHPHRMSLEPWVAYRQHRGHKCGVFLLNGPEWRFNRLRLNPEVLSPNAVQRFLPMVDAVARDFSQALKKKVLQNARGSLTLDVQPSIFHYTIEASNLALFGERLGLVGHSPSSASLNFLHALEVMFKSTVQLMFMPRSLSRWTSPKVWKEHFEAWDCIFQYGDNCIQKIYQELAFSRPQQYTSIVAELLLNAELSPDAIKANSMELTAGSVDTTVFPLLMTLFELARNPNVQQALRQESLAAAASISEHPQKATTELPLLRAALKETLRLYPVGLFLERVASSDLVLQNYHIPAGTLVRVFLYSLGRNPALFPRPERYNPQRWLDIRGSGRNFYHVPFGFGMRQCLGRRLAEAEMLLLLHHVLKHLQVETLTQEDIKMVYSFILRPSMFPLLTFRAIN

Homo sapiens = species on record: Homo sapiens; assay: Selectivity index, ratio of IC50 for human CYP11B1 to IC50 for human CYP11B2; outline: as §1
[3] = molecular target: T3, Alpha-2B adrenergic receptor (Homo sapiens, UniProt P18089); assay: Inhibition of adrenergic alpha-2B receptor (unknown origin)
T3 sequence (P18089 whole entry): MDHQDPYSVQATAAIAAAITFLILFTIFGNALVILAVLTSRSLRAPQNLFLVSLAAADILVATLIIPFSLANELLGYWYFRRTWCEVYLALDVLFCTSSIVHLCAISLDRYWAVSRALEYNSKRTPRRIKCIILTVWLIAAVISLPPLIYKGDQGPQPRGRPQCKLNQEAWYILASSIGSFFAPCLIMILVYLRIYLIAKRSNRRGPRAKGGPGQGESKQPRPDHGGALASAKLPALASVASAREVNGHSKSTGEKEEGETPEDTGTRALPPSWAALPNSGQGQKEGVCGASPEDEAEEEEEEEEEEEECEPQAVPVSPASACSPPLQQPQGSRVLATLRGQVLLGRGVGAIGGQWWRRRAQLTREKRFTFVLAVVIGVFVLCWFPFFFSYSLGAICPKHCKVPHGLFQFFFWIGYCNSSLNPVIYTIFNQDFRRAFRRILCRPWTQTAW
Outline: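 Binding activity was profiled across a panel of 114 receptors, enzymes and ion channels, with an IC50 determined against any target that was hit.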

[4] = Plasma clearance in rhesus monkey at 1 mg/kg, po or 0.5 mg/kg, iv by LC-MS/MS method; type: ADME, organism-based, Macaca mulatta
[5] = Half life in rhesus monkey at 1 mg/kg, po or 0.5 mg/kg, iv by LC-MS/MS method; type: ADME, organism-based, Macaca mulatta; conditions: in vivo
[6] = molecular target: Sodium channel protein type 5 subunit alpha (Homo sapiens, UniProt Q14524); assay: Block of Nav1.5 ion channel in functional assay (unknown origin)
Sodium channel protein type 5 subunit alpha, sequence (Q14524 whole entry): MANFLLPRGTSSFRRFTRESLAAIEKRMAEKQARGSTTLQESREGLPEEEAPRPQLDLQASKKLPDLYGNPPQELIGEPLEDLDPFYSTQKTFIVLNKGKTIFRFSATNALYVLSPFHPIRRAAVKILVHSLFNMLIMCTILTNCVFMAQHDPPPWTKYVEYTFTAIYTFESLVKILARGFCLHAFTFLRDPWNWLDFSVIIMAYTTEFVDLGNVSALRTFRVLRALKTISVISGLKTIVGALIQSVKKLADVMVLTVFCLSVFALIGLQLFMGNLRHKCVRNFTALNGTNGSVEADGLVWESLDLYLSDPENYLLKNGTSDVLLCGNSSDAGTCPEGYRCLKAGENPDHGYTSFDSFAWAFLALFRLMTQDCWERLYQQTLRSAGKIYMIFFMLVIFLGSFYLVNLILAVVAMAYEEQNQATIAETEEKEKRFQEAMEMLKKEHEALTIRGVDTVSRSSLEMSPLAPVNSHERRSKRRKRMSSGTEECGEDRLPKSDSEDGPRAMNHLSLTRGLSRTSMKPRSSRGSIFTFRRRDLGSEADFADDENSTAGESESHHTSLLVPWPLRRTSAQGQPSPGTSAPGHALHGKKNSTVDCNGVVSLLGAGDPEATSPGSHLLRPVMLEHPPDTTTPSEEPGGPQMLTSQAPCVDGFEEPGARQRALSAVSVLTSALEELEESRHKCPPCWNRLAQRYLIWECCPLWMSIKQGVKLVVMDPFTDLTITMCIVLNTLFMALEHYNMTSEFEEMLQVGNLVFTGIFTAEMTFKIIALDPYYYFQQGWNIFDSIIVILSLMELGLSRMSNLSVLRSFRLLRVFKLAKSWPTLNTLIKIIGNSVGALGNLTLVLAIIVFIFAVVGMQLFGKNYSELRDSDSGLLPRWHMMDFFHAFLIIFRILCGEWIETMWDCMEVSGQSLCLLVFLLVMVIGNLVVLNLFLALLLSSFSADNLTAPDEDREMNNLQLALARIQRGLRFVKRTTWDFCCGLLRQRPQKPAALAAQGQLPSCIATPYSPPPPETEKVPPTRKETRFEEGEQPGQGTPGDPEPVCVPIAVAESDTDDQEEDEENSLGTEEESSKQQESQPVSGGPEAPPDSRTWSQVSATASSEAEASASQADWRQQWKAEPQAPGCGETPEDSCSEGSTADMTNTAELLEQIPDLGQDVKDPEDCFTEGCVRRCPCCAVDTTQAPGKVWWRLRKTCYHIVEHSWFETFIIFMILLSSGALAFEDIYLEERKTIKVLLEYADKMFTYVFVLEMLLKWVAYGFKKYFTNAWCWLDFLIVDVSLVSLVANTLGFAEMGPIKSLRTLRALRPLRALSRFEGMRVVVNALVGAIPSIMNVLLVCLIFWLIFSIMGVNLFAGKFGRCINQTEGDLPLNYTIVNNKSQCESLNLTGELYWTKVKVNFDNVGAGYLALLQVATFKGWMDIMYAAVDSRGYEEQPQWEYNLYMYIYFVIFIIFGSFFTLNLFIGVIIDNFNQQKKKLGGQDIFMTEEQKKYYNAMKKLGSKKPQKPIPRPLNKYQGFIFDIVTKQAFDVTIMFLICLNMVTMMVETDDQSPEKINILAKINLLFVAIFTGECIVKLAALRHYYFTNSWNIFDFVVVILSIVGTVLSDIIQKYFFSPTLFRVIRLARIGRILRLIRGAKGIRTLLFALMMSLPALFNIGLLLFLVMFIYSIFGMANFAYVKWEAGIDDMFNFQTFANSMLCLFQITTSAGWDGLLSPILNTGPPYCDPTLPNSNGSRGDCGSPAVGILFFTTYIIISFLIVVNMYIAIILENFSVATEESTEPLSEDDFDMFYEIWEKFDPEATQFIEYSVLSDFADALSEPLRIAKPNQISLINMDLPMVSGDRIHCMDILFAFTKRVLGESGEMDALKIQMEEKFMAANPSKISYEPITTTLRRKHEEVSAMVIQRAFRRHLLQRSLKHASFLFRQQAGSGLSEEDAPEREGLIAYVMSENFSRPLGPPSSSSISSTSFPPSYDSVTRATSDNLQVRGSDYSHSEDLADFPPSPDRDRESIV

[7] = molecular target: Voltage-dependent L-type calcium channel subunit alpha-1C (Homo sapiens, UniProt Q13936); assay: Block of Cav1.2 ion channel in functional assay (unknown origin)
Voltage-dependent L-type calcium channel subunit alpha-1C, sequence (Q13936 whole entry): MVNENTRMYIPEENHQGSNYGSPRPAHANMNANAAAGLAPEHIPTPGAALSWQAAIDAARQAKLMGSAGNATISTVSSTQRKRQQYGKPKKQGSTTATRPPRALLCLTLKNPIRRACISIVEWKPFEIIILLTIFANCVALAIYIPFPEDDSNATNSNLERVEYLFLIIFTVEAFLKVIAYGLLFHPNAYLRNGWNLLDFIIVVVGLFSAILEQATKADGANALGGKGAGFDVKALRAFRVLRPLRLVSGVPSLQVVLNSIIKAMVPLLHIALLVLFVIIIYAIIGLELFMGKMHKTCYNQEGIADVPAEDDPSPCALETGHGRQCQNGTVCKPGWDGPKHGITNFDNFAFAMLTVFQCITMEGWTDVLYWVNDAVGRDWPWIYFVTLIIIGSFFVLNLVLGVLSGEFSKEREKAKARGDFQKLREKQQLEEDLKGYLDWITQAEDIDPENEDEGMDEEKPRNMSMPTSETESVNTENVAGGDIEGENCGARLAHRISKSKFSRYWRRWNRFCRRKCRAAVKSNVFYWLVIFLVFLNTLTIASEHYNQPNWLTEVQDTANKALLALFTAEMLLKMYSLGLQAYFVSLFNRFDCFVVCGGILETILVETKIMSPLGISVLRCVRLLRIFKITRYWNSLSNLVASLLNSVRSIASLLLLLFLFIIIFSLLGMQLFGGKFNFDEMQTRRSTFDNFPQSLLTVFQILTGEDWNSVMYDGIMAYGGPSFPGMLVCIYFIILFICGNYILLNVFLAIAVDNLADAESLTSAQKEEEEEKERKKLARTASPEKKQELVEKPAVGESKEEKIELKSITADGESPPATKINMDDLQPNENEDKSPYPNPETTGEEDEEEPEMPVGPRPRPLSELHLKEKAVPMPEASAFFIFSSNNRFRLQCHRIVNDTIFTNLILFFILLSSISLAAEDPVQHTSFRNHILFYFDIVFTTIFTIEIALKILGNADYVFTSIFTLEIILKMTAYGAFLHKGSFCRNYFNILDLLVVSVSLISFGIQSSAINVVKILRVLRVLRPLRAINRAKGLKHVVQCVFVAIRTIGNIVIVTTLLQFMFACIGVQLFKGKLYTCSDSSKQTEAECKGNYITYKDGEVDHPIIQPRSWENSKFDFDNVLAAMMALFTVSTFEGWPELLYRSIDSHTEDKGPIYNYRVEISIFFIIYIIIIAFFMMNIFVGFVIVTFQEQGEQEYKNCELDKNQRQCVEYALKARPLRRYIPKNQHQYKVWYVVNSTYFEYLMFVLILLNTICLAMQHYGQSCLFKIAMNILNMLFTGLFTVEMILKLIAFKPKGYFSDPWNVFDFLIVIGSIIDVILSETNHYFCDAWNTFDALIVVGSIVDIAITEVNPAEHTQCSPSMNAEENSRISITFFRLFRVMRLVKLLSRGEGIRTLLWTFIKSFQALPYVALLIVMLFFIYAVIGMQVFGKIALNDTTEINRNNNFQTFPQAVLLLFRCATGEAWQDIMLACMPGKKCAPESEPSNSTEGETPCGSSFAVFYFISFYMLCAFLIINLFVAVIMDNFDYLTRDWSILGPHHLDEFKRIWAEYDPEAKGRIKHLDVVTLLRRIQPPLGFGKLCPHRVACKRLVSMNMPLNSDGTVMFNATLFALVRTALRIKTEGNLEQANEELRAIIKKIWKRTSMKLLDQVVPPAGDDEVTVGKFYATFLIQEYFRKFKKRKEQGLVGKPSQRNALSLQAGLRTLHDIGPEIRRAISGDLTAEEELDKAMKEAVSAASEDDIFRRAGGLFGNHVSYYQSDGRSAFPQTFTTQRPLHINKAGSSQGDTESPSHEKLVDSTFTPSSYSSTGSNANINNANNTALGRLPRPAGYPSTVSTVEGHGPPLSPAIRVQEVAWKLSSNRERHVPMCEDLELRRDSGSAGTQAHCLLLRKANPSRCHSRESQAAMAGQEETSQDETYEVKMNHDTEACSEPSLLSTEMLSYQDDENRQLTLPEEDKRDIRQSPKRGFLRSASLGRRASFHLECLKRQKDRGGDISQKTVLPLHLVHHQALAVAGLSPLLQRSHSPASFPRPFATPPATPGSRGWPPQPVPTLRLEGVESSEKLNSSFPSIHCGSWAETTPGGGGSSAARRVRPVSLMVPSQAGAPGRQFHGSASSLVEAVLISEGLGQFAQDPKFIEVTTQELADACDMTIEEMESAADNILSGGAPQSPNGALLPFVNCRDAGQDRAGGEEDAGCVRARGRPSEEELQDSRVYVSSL

Rhesus monkey [8] = assay: Reduction in aldosterone levels in low sodium diet fed rhesus monkey at 0.01 to 0.3 mg/kg, iv followed by 0.3 mg/kg ACTH dosing and measured 30 mins to 180 mins post ACTH administration by UPLC coupled with tandem mass spectrometry; type: functional, organism-based; conditions: Macaca mulatta; 0.001 to 0.3 mg/kg; in the assay text read “0.001 to 0.3 mg/kg” for “0.01 to 0.3 mg/kg”
Outline: (§2)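 Anesthetized rhesus monkeys were given i.v. doses from 0.001 to 0.3 mg/kg. Plasma aldosterone and 11-deoxycortisol were quantified by LC-MS at time points up to 180 min postdose, and AUCs were determined for each. Plasma drug was measured at 90 min postdose. Free (unbound) concentrations were calculated from the measured fraction unbound in rhesus plasma.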

Rhesus monkey [9] = assay: Reduction in aldosterone levels in low sodium diet fed rhesus monkey at 0.01 mg/kg, iv followed by 0.3 mg/kg ACTH dosing and measured 30 mins to 180 mins post ACTH administration by UPLC coupled with tandem mass spectrometry; type: functional, Macaca mulatta; outline: as §2
Rhesus monkey [10] = assay: Reduction in aldosterone levels in low sodium diet fed rhesus monkey assessed as free plasma concentration causing reduction in aldosterone at 0.01 mg/kg, iv followed by 0.3 mg/kg ACTH dosing and measured 90 mins post ACTH administration by UPLC coupled with tandem mass spectrometry; type: functional, Macaca mulatta; outline: as §2
Rhesus monkey [11] = assay: Reduction in aldosterone levels in low sodium diet fed rhesus monkey assessed as free plasma concentration causing reduction in aldosterone at 0.3 mg/kg, iv followed by 0.3 mg/kg ACTH dosing and measured 90 mins post ACTH administration by UPLC coupled with tandem mass spectrometry; type: functional, Macaca mulatta; outline: as §2
Rhesus monkey [12] = assay: Increase in 11-deoxycortisol levels in low sodium diet fed rhesus monkey up to 0.3 mg/kg, iv followed by 0.3 mg/kg ACTH dosing and measured 30 mins to 180 mins post ACTH administration by UPLC coupled with tandem mass spectrometry; type: functional, organism-based; conditions: Macaca mulatta; outline: as §2
[13] = Inhibition of rhesus monkey CYP11B1; parameters: species or system Macaca mulatta
Rhesus monkey [14] = assay: […] in 11-deoxycortisol levels in low sodium diet fed rhesus monkey at free plasma concentration up to 27 nM dosed at 0.01 to 0.3 mg/kg, iv followed by 0.3 mg/kg ACTH dosing and measured 90 mins post ACTH administration by UPLC coupled with tandem mass spectrometry; type: functional, organism-based; conditions: Macaca mulatta; outline: as §2

IC50 [1]	IC50 [2]	Ratio IC50 (Homo sapiens)	IC50 [3]	clearance [4]	half-life [5]	IC50 [13]	SMILES	IC50 [6]	IC50 [7]	inhibition (Rhesus monkey [8])	inhibition (INH) (Rhesus monkey [9])	Cp(f) (Rhesus monkey [10])	Cp(f) (Rhesus monkey [11])	Activity (Rhesus monkey [12])	inhibition (Rhesus monkey [14])
4.7 nM	435 nM	93	2490 nM	10 mL/min/kg	7.4 h		Fc1cncc(-c2nc3cc(F)c(F)cc3n2C2CC2)c1	> 30000 nM	> 30000 nM						
				5 mL/min/kg		41 nM	CC(C)(O)c1cncc(-c2nc3ccc(F)cc3n2C2CC2)c1 [MSD-CYP11B2]			Dose-dependent effect	62%	12 nM	27 nM	inactive	inactive
